From ChEMBL document CHEMBL2016445, “Discovery of a novel class of potent and orally bioavailable sphingosine 1-phosphate receptor 1 antagonists” (J Med Chem, 2012)
One block for each compound: values may come before it.

Experiments:
[1] = biological target: T1, Sphingosine 1-phosphate receptor 1 (Homo sapiens, UniProt P21453); assay: Antagonist activity at S1P1 receptor expressed in HEK293 cells assessed as inhibition of S1P-induced cAMP response after 90 mins by spectrophotometry; type: functional, cell-based
T1 sequence (P21453 whole entry): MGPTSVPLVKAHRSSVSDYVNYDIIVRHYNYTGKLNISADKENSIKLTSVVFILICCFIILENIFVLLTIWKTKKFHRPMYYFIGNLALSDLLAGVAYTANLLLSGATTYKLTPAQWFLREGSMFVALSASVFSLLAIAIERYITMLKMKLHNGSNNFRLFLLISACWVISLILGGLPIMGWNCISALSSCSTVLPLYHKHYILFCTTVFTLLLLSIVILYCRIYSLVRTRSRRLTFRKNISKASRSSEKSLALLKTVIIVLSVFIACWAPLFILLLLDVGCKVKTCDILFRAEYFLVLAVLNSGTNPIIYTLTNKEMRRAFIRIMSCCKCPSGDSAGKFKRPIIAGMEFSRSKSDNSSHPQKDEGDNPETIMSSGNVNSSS

[2] = Drug uptake in nu/nu homozygous mouse plasma at 100 mg/kg, po as a suspension in 10% NMP/corn oil after 4 hrs by HPLC/MS/MS analysis; type: ADME, organism-based; parameters: dose 100 mg/kg, route oral
In short: (§1)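 Female Nu/Nu mice (~8 wk, 20-22 g) given a single 100 mpk oral dose at 10 mL/kg. Vehicles: 10% EtOH/45% or 40% PEG400/water + 1 molar equiv HCl, 10% EtOH/40% PEG400/20% Captisol + HCl, or 10% NMP/90% corn oil. Heparinized blood collected 1 and 4 h post-dose; plasma analysed by HPLC/MS/MS.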

[3] = Drug uptake in nu/nu homozygous mouse plasma at 100 mg/kg, po as a suspension in 10% NMP/corn oil after 1 hr by HPLC/MS/MS analysis; type: ADME, organism-based; parameters: dose 100 mg/kg, route oral; in short: as §1
[4] = Metabolic stability of the compound in mouse liver microsomes assessed as compound oxidation measuring disappearance of compound at 15 uM after 30 mins by LC/MS/MS analysis; type: ADME, Microsome; details: read-out: Drug degradation
In short: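 Incubated in duplicate for 30 min at 37 °C: 15 µM compound, 0.15% DMSO, 0.5 mg/mL mouse liver microsomes, 1 mM NADPH, 100 mM potassium phosphate pH 7.4. Stopped with acetonitrile containing 0.1% formic acid. Parent remaining measured by LC/MS/MS; disappearance calculated relative to no-NADPH controls.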

[5] = Drug uptake in nu/nu homozygous mouse plasma at 100 mg/kg, po as a solution in 10% EtOH/40% PEG400/water + 1:1 HCl after 1 hr by HPLC/MS/MS analysis; type: ADME, organism-based; parameters: dose 100 mg/kg, route oral; in short: as §1
[6] = Drug uptake in nu/nu homozygous mouse plasma at 100 mg/kg, po as a solution in 10% EtOH/40% PEG400/water + 1:1 HCl after 4 hrs by HPLC/MS/MS analysis; type: ADME, organism-based; parameters: dose 100 mg/kg, route oral; in short: as §1
[7] = biological target: Sphingosine 1-phosphate receptor 2 (Homo sapiens, UniProt O95136); assay: Antagonist activity at S1P2 receptor expressed in HEK293 cells assessed as inhibition of S1P-induced tango beta-arrestin recruitment preincubated for 30 mins prior S1P addition measured after 16 to 18 hrs by luciferase reporter gene assay; type: functional, cell-based
Sphingosine 1-phosphate receptor 2, sequence (O95136 whole entry): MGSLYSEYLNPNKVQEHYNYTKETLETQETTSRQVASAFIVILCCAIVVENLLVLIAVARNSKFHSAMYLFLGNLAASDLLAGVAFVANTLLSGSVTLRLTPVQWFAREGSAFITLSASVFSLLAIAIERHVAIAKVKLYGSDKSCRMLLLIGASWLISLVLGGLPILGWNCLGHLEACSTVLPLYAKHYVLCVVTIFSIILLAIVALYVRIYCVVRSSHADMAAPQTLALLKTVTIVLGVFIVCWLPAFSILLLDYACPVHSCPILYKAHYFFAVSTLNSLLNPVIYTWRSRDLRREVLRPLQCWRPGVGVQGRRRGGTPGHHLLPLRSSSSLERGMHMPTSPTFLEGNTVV

[8] = Drug uptake in nu/nu homozygous mouse plasma at 100 mg/kg, po as a solution in 10% EtOH/45% PEG400/water + 1:1 HCl after 1 hr by HPLC/MS/MS analysis; type: ADME, organism-based; parameters: dose 100 mg/kg, route oral; in short: as §1
Mus musculus = assay: Toxicity in athymic nude mouse xenografted with human MDA-MB-231T cells assessed as body weight loss at 300 mg/kg, po qd for 14 days post implantation measured for 14 days; type: organism-based; parameters: dose 300 mg/kg, route oral; details: in vivo, 336 h
In short: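 Female NCr athymic nude mice bearing mammary fat pad MDA-MB-231T tumors (1 x 10⁶ cells). Dosed orally once daily at 10 mL/kg from fresh solutions. Body weights recorded daily; clinical signs and survival monitored daily.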

[9] = Antitumor activity against human MDA-MB-231T cells xenografted in athymic nude mouse assessed as tumor growth inhibition at 300 mg/kg, po qd for 14 days post implantation measured for 14 days; type: functional; details: 336 h, read-out: TGI
In short: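 MDA-MB-231T cells grown in DMEM with 10% FBS. 1 x 10⁶ cells in ice-cold HBSS implanted into the mammary fat pad of female athymic nude (NCr) mice, 5-8 wk. Daily oral dosing at 10 mL/kg, solutions made fresh daily. Tumor weight measured twice weekly; TGI calculated against vehicle and staging-day weights; 2-tailed t-test, p<0.05.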

[10] = biological target: T1, Sphingosine 1-phosphate receptor 1; assay: Antagonist activity at S1P1 receptor expressed in HEK293 cells assessed as inhibition of S1P-induced tango beta-arrestin recruitment preincubated for 30 mins prior S1P addition measured after 16 to 18 hrs by luciferase reporter gene assay; type: functional, cell-based
[11] = Drug uptake in nu/nu homozygous mouse plasma at 100 mg/kg, po as a solution in 10% EtOH/45% PEG400/water + 1:1 HCl after 4 hrs by HPLC/MS/MS analysis; type: ADME, organism-based; parameters: dose 100 mg/kg, route oral; in short: as §1
[12] = biological target: Sphingosine 1-phosphate receptor 3 (Homo sapiens, UniProt Q99500); assay: Antagonist activity at S1P3 receptor expressed in HEK293 cells assessed as inhibition of S1P-induced tango beta-arrestin recruitment preincubated for 30 mins prior S1P addition measured after 16 to 18 hrs by luciferase reporter gene assay; type: functional, cell-based
Sphingosine 1-phosphate receptor 3, sequence (Q99500 whole entry): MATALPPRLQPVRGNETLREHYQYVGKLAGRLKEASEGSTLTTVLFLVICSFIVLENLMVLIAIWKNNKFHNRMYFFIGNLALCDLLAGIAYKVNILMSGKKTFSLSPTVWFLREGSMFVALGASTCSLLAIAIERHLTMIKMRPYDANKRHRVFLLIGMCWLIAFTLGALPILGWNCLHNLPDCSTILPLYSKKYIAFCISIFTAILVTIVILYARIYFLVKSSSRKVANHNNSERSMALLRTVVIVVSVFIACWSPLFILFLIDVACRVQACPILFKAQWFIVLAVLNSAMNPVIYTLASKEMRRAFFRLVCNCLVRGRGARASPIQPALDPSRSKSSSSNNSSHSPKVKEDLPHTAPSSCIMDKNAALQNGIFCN

SMILES: CN(CC(=O)N[C@H](COCc1ccccc1)C(=O)Nc1ccc(Oc2ccccc2)cc1)C(=O)c1ccccc1
- IC50 [1]: > 10000 nM

SMILES: O=C(N[C@@H](COCc1ccccc1)C(=O)Nc1ccc(Oc2ccccc2)cc1)c1cnc[nH]1
- IC50 [1]: > 1000 nM

SMILES: O=C(Cc1cc(Cl)ccc1Cl)N[C@@H](COCc1ccccc1)C(=O)Nc1ccc(Oc2ccccc2)cc1
- IC50 [1]: > 10000 nM

SMILES: O=C(Cc1cnc[nH]1)N[C@@H](COCc1ccccc1)C(=O)Nc1ccc(Oc2ccccc2Cl)cc1
- IC50 [1]: > 10000 nM

SMILES: O=C(Cc1cnc[nH]1)N[C@@H](COCc1ccccc1)C(=O)Nc1ccc2oc3ccccc3c2c1
- IC50 [1]: > 10000 nM

SMILES: O=C(Cc1cnc[nH]1)N[C@@H](COCc1ccccc1)C(=O)Nc1ccc(Cc2ccccc2)cc1
- IC50 [1]: > 10000 nM

SMILES: O=C(Cc1cnc[nH]1)N[C@@H](COCc1ccccc1)C(=O)Nc1ccc(Nc2ccccc2)cc1
- IC50 [1]: 743 nM

Now those with a lower IC50 [1], led by results:

- IC50 [1]: 702 nM
SMILES: O=C(Cc1cnc[nH]1)N[C@@H](COCc1ccccc1)C(=O)Nc1ccc(OC2CCCCC2)cc1

- IC50 [1]: 548 nM
SMILES: CN(CC(=O)N[C@@H](COCc1ccccc1)C(=O)Nc1ccc(Oc2ccccc2)cc1)C(=O)c1ccccc1

- IC50 [1]: 500 nM
SMILES: O=C(Cc1ccccc1F)N[C@@H](COCc1ccccc1)C(=O)Nc1ccc(Oc2ccccc2)cc1

- IC50 [1]: 228 nM
SMILES: Cn1cnc(CC(=O)N[C@@H](COCc2ccccc2)C(=O)Nc2ccc(Oc3ccccc3)cc2)c1

- IC50 [1]: 211 nM
SMILES: O=C(Cc1cnc[nH]1)N[C@@H](COCc1ccccc1)C(=O)Nc1ccc(Oc2ccccc2)c(Cl)c1

- IC50 [1]: 152 nM
SMILES: O=C(Cc1c[nH]cn1)N[C@@H](COCc1ccccc1)C(=O)Nc1ccc(OCc2ccccc2)cc1

- IC50 [1]: 96 nM
SMILES: O=C(Cc1cnc[nH]1)N[C@@H](COCc1ccccc1)C(=O)Nc1ccc(Oc2cccc(Cl)c2)cc1

- IC50 [1]: 33 nM
- concentration at 4 h [2]: 0.3 µM
- concentration at 1 h [3]: 4.4 µM
- metabolised at 0.5 h, 15 µM [4]: 28%
- concentration at 1 h [5]: 5 µM
- concentration at 4 h [6]: 3 µM
SMILES: O=C(Cc1cnc[nH]1)N[C@@H](COCc1ccccc1)C(=O)Nc1ccc(Oc2ccccc2)cc1

- IC50 [1]: 32 nM
- IC50 [7]: > 10000 nM
- concentration at 1 h [8]: 11 µM
- metabolised at 0.5 h, 15 µM [4]: 9%
- IC50 [10]: 221 nM
- concentration at 4 h [11]: 11 µM
- IC50 [12]: > 10000 nM
SMILES: O=C(Cc1cnc[nH]1)N[C@@H](COCc1ccccc1)C(=O)Nc1ccc(Oc2ccc(Cl)cc2)cc1
- Activity (Mus musculus): Non-toxic
- inhibition in vivo at 300 mg/kg [9]: 45%

- IC50 [1]: 13 nM
- IC50 [7]: > 10000 nM
- metabolised at 0.5 h, 15 µM [4]: 9%
- concentration at 1 h [5]: 8 µM
- concentration at 4 h [6]: 3 µM
- IC50 [10]: 284 nM
- IC50 [12]: > 10000 nM
SMILES: O=C(Cc1c[nH]cn1)N[C@@H](COCc1ccccc1)C(=O)Nc1ccc(Oc2ccc(F)cc2)cc1
- Activity (Mus musculus): Non-toxic
- inhibition in vivo at 300 mg/kg [9]: 54%
